Published values of several laboratories.
Lines come from different studies, so protocols differ. ≈ marks a conversion by molar mass, not a printed value.

Oc1cc2c(cc1O)C(CCc1ccccc1)NCC2 (stereo not drawn) has an IC50 of 8.09 µM (ABTS scavenging; 10 min, dark).
For c1ccc(Oc2ccc(Nc3c4c(nc5ccccc35)CCC4)cc2)cc1, the IC50 was 0.57 µM (Leishmania donovani; parasite growth; THP-1; intracellular, amastigote).
With CCCCCCCCCC1NCCc2cc(O)c(O)cc21 (stereo not drawn) the IC50 was 57.3 µM (ABTS scavenging; 10 min, dark).
CCCCC[C@H](O)/C=C/[C@@H]1[C@@H](C/C=C\CCCC(=O)O)[C@@H](O)C[C@H]1O has an IC50 of > 100 µM (Leishmania donovani; parasite growth, resazurin; 72 h, promastigote).
O=C1O[C@H]([C@@H](O)CO)C(O)=C1O has an IC50 of 54.5 mg/L (ABTS scavenging; 20 min).
The EC50 of CN1CCN(S(=O)(=O)c2ccc(-c3ccc4nncc(Nc5ncc(Cl)cn5)c4c3)cc2)CC1 is reported as 0.035 mg/L (≈ 0.0706 µM) (Leishmania donovani; parasite growth; intracellular, amastigote).
For CCCCCCCCC1NCCc2cc(O)c(O)cc21 (stereo not drawn), the IC50 was 47.5 µM (ABTS scavenging; 10 min, dark).
With c1ccc(-c2ccc3c(c2)NC(C2Nc4cc(-c5ccccc5)ccc4O2)O3)cc1 (stereo not drawn) the IC50 was 9.21 µM (Leishmania donovani; parasite growth, resazurin; 72 h, promastigote).
CCCCCCCCCCC1NCCc2cc(O)c(O)cc21 (stereo not drawn) gave an IC50 of 69.9 µM (ABTS scavenging; 10 min, dark).
CCCCCCCCCCCCCCCCOP(=O)([O-])OCC[N+](C)(C)C has an IC50 of 3.78 µM (Leishmania donovani; parasite growth; THP-1; 72 h, intracellular, amastigote).
CCCCCCCCCCCCCCCCCCOc1ccccc1CC(=O)OCC[N+]1(C)CCCCC1 has an inhibition of 66.7% (NCI-H522; cell growth or viability, SRB; 10 µM).
CCOc1ccc(Nc2c3c(nc4ccccc24)CCC3)cc1 gave an IC50 of 0.78 µM (Leishmania donovani; parasite growth; THP-1; 72 h, intracellular, amastigote).
The inhibition of CCCCCCCCCCCCCCCCCCOc1ccccc1CC(=O)OCC[N+]1(C)CCCC1 is reported as 93.2% (NCI-H522; cell growth or viability, SRB; 10 µM).
COc1cccc(C2NCCc3cc(O)c(O)cc32)c1 (stereo not drawn) has an IC50 of 11.2 µM (ABTS scavenging; 10 min, dark).
The IC50 of C[C@@H]1[C@H](O)[C@@H](C)/C=C/C=C/C=C/C=C/C=C/C=C/C=C/[C@H](O[C@@H]2O[C@H](C)[C@@H](O)[C@H](N)[C@@H]2O)C[C@@H]2O[C@](O)(C[C@@H](O)C[C@@H](O)[C@H](O)CC[C@@H](O)C[C@@H](O)CC(=O)O[C@H]1C)C[C@H](O)[C@H]2C(=O)O is reported as 0.6 µM (Leishmania donovani; parasite growth; THP-1; 72 h, intracellular, amastigote).
